Measured values as given in BindingDB's records for doi:10.1021/acs.jmedchem.9b02004 (University of Illinois At Chicago, 2020).

Target: T1, Acid ceramidase (Homo sapiens, UniProt Q13510)
T1 sequence (Q13510 whole entry): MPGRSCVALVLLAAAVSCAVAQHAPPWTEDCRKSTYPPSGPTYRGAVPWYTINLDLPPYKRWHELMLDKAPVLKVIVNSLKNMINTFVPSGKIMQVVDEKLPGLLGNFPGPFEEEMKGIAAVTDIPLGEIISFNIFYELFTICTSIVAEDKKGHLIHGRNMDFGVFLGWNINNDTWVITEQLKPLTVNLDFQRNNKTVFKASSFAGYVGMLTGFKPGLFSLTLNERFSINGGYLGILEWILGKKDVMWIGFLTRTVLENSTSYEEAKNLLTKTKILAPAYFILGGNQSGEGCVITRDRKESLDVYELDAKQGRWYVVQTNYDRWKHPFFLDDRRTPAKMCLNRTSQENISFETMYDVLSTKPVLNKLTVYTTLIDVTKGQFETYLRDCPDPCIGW
Test: Time-dependent inhibition of human acid ceramidase expressed in HEK293 cells using Rbm14-12 as substrate by fluorescence assay
Procedure, shortened: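 hAC-enriched lysates with fluorogenic substrate Rbm 14-12; vehicle 1% DMSO; time-dependent inhibition analysed for ki/KI and ki; two independent experiments, each in two technical replicates.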

kinact: 0.0025 s⁻¹
Structure (SMILES): CC(C)CNC(=O)n1c(=O)oc2cc(C3CCN(C)CC3)ccc21
